# From PubChem BioAssay
# A selection: hits, their analogues and other compounds. The true share with any hit is near 1.6%.
# p97 ATPase inh = inhibitors of human p97 ATPase | P55072 | recombinant p97 ATPase, Kinase-Glo ATP luminescence, 3 h | inhibition, % at 8 µM | 220,000 tested, 0.42% active | AID 1481; in the data active = inhibition above about 15%;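 also: 0% = DMSO vehicle and 100% = wells lacking enzyme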
# TbMetRS inhib = blocks T. brucei methionyl-tRNA synthetase activity; purified T. brucei MetRS, ATP depletion, Kinase-Glo luminescence; inhibition, % at 11.9 µM; 360,000 tested, 0.4% active; AID 624268;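 active = inhibition above a per-plate cutoff of the control wells' mean inhibition plus 3 SD, cut at about 5.5% in these data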;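 also: 0% = DMSO wells median and 100% = median of wells with control inhibitor compound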
#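 Material: T. brucei methionyl-tRNA synthetase, purified; reagent: substrates ATP, L-methionine and bulk Escherichia coli tRNA; dosing: 11.9 µM single point; timing: 15 min plus 2 h at 25 °C; detection: luminescence of leftover ATP; evaluation: % inhibition; control set: DMSO-only wells as low control; replicates: singlicate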
# p47phox inh = inhibitors of human p47phox binding. P14598. p47phox/p22phox peptide binding, fluorescence polarization, 2 h. inhibition, % at 24.7 µM. 220,000 tested, 0.53% active. AID 1274;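 also: 0% = p47phox with labelled peptide and 100% = labelled peptide alone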
# Target sequence (P14598 whole entry, looked up): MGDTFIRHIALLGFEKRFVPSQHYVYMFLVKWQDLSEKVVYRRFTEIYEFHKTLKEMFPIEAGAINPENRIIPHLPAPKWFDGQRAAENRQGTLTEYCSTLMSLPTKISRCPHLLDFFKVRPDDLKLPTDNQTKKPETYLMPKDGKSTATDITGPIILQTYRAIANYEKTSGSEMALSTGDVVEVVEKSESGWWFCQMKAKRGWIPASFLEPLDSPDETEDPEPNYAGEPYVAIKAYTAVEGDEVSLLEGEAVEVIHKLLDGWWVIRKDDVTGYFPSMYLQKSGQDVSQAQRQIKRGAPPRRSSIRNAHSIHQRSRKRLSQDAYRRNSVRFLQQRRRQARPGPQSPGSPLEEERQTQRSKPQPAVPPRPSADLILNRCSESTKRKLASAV
# 14-3-3 Bad inh = disrupts binding of bovine 14-3-3 zeta to phospho-Bad peptide. TR-FRET 14-3-3zeta/Dy647-pBad peptide displacement, 1 h. inhibition, % at 21.7 µM. 220,000 tested, 0.71% active;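 active = inhibition above about 70%, limit read from the data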;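 also: 0% = full 14-3-3 plus peptide FRET controls and 100% = background without 14-3-3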
# Target sequence (P63103 whole entry, looked up): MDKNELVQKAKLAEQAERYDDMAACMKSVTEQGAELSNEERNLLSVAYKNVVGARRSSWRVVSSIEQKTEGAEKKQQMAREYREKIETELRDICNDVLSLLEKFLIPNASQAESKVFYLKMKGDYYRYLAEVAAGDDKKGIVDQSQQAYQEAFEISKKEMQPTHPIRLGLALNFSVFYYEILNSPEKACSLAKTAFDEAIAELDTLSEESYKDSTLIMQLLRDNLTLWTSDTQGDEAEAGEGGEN
# eIF4E-4G inh = eIF4E/eIF4G interaction inhibition in translation initiation; P63073+Q04637; AID 782; inhibition, % at 21.7 µM; 220,000 tested, 0.37% active; TR-FRET eIF4E-eIF4GI(517-606) binding, 2 h;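 also: 0% = full FRET control wells and 100% = background wells lacking eIF4GI fragment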
# UBC9 SUMO inh = inhibitors of human SUMOylation (UBC9); HTRF SUMOylation assay, SAE1/SAE2 + UBC9, in vitro; 290,000 tested, 0.36% active; AID 2006; inhibition, % at 35 µM; P63279; in the data active = inhibition above about 50%, passing the limit was not always enough
# Active calls of the source: *; . = no result shown; [ ] = remark or other dose.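 The calls were made as follows, unless noted: active = inhibition above about 30% (limit read from the data); inactive = the rest.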
SMILES,p97 ATPase inh,TbMetRS inhib,p47phox inh,14-3-3 Bad inh,eIF4E-4G inh,UBC9 SUMO inh
O=C1Nc2ccccc2C(=O)C1(Cl)Cc1ccccc1 (centres undefined),-7.3,0.5,5.9,28.1,38.4*,25.3
CCS(=O)(=O)C1=NN2C(=N)/C(=C\c3ccc(SCc4ccco4)o3)C(=O)N=C2S1,9.7,0.1,-33.7,24.4,6.7,62.0*
Cn1c(=O)n(C)c2cc3[nH]cnc3cc21,.,-0.8,.,.,.,-2.0
O=C(c1cccs1)N1CCc2c([nH]c3ccccc23)C1c1ccccn1 (centres undefined),1.0,2.2,-2.1,4.8,0.5,17.7
COC1=CC(=O)OC(c2ccc(C(F)(F)F)cc2)C1 (centres undefined),.,-0.6,.,.,.,.
CCn1nc(C)c(CN2CCC(C(=O)Nc3cccc(-c4cccc(Cl)c4)c3)CC2)c1C,.,-0.4,.,.,.,3.4
COc1ccc(C2N(Cc3ccccc3)CC(=O)N2/N=C(\C)c2ccccc2)cc1 (centres undefined),-7.3,-0.5,-0.1,5.0,-1.2,14.7
CN1CCc2c(sc(NC(=O)c3ccc(S(=O)(=O)N4CCc5ccccc54)cc3)c2C(N)=O)C1,14.7*,.,-33.6,48.5,-18.4,-38.3
Cn1c(=O)oc2cc(S(=O)(=O)Nc3ccccc3)ccc21,6.5,0.4,5.8,-9.1,-0.5,11.3
O=C(Cc1ccc(F)cc1)N/N=C/c1ccncc1,-5.4,0.5,-12.1,18.7,-41.2,9.5
CCOC(=O)c1cc2c(ccn2-c2ccc(F)cc2)n1CC(=O)NC(C)(C)C,-4.1,.,1.6,4.3,4.1,-10.9
CCOC(=O)C1=CCN(S(=O)(=O)c2ccc(C)cc2)C1c1cccc(Cl)c1 (centres undefined),.,-1.3,.,.,.,.
O=C1Nc2ccc(F)cc2C12Nc1ccccc1-c1nnc(SCc3ccccc3F)nc1O2 (centres undefined),1.2,-0.1,43.2*,.,.,14.2
CN1CCN(Cc2cccc(Oc3ccccc3)c2)CC1,-2.7,-0.2,-0.3,70.4*,13.4,6.9
CN(C)c1ccc(-c2csc(C(C)(O)c3ccccc3)n2)cc1 (centres undefined),.,-0.4,.,.,.,.
O=C(Nc1ccc(Cl)cc1)C1Cc2c(-c3ccccc3)ccnc2O1 (centres undefined),.,-0.1,.,.,.,.
Cn1c2ccccc2c2cnn(CC(=O)Nc3ccc(Cl)cc3)c(=O)c21,4.5,0.0,-56.1,10.0,-10.8,51.9*
O=C(CN(Cc1ccco1)C(=O)c1ccccc1)Nc1ccc(Cl)c(Cl)c1,-8.1,5.8*,-14.3,3.4,1.6,-10.0
COc1cccc(CCN2C(=O)CCC3=C2CCC3=O)c1,.,-0.1,.,.,.,.
CC(=O)C1=C(c2ccccc2)OC(N)=C(C#N)C1c1ccc(O)cc1 (centres undefined),1.1,-0.6,17.7,-15.3,51.0*[fluorescence artefact?],4.0
Cc1nnc(Nc2ccc3c(c2)OCO3)c2ccccc12,0.8,-0.5,-4.0,81.8*[fluorescence artefact?],7.1,1.8
CS(=O)(=O)N(CC(=O)N1CCN(c2ccccc2)CC1)c1cccc(Br)c1,-1.4,0.4,34.8*,23.2,-2.4,-2.6
O=C(CCn1c(=O)sc2ccccc21)NCc1ccc2c(c1)OCO2,-0.5,0.1,-11.3,3.1,2.7,-16.3
COc1ccc(-c2cc([C@H]3[C@@H]4C=CCC[C@@]4(C)C(=O)N3Cc3ccccc3)ccc2F)cc1,.,-0.2,-6.1,-1.3,44.8*,0.3
Nc1c(-c2ccc(F)c(F)c2)nc2ncccn12,.,-0.8,.,.,.,.
SMILES,p97 ATPase inh,TbMetRS inhib,p47phox inh,14-3-3 Bad inh,eIF4E-4G inh,UBC9 SUMO inh
COc1ccc(CN2C(=O)c3cccnc3C2O)cc1 (centres undefined),0.7,0.2,-15.1,86.6*,6.5,24.7
CCCCNC(=O)c1nc(C2CCN(S(=O)(=O)c3ccc(S(C)(=O)=O)cc3)CC2)oc1-c1ccccc1,.,-0.4,.,.,.,.
CCOC(=O)N1CCN(C(=O)CSCC(=O)Nc2nc(-c3ccc(-c4ccccc4)cc3)cs2)CC1,0.5,0.3,61.8*,16.2,-3.2,-9.2
COc1cc(OC)c(C2CC(=O)N3CN(c4ccccc4C)CSC3=C2C#N)cc1OC (centres undefined),4.0,.,47.3*,-11.6,18.4,23.5
Cn1c(SCC(=O)Nc2ccc3c(c2)oc2ccccc23)nnc1-c1ccccc1,2.5,0.0,2.2,71.9*[fluorescence artefact?],-39.6,35.9
COc1ccc(/C=C/c2nnc(NC(=O)CSc3ccc(C)cc3)s2)cc1,-2.5,-0.4,-22.9,3.0,2.3,50.1*
CN1CCN(c2ncnc3c2ncn3[C@H]2CN(Cc3ccc(-c4ccccc4)cc3)C[C@@H](CO)O2)CC1,.,0.0,.,.,.,.
O=C1N=C2N(CCN3CCCCC3)c3ccccc3N2/C1=C\c1ccc([N+](=O)[O-])o1,-0.2,.,-13.5,87.6*,11.7,15.4
NS(=O)(=O)c1ccc(Nc2nc(-c3ccc(F)cc3)cs2)cc1,8.1,0.7,-36.9,27.1,-2.6,-7.7
O=C1CCCCCCCN1Cc1ccccc1,.,-0.5,.,.,.,.
O[C@H]1C[C@H](c2ccc(Cl)cc2)N(CC2CCCCC2)C[C@@H]1n1cc(-c2ccc(F)cc2)nn1,.,-0.6,.,.,.,.
O=C(c1cncc(Br)c1)N1CCN(S(=O)(=O)c2ccc3ccccc3c2)CC1,.,-0.5,.,.,.,.
N#CC(C#N)=c1ccc2c(c1)NC1(CCCCC1)N=2,-11.3,-0.1,132.5*,-40.6,-9.3,-51.2
COc1ccc(-c2nnn(CC(=O)NCc3ccc4c(c3)OCO4)n2)cc1OC,3.5,-0.4,33.7*,39.6,6.9,19.7
Cc1nn(CC(=O)Nc2ccc3c(c2)oc2ccccc23)c(=O)c2ccccc12,0.2,-0.1,38.6*,66.2,4.7,25.8
CC(C)Cc1nnc(NC(=O)CCC(=O)N2CCCCC2)s1,.,-0.2,.,.,.,14.3
Cn1c(=O)c2cc(S(=O)(=O)Nc3ccc4c(c3)OCO4)ccc2n(C)c1=O,3.2,0.3,65.1*,-28.0,2.2,11.3
CCOC(=O)C1Cc2c([nH]c3ccccc23)C(C)N1 (centres undefined),2.7,-0.5,-18.0,22.4,3.3,18.6
Cc1cccc(C)c1NC(=O)C(C1CC1)n1c(-c2ccc(-c3ccccc3)cc2)nc2ccccc21 (centres undefined),.,0.1,.,.,.,.
CC(C)N(C(=O)COC(=O)c1ccc(Cl)s1)c1ccccc1,.,-0.5,.,.,.,.
Cc1c(Cl)cccc1-n1cnc(=O)c2ccccc21,.,-0.4,.,.,.,.
CN(C)c1ccc(/C=C(\C#N)C(=O)c2ccccc2)cc1,-1.8,-0.4,51.7*,-13.5,-5.7,2.6
CC(C)Oc1cccc(C(=O)NC2=NCCS2)c1,2.6,0.2,6.1,79.7*,3.0,21.4
Cn1c(/C=N/Nc2nc3ccccc3[nH]2)nc2ccccc21,-3.1,0.5,-14.4,-8.2,-3.1,-91.5
Cc1ccccc1NC(=O)CSc1nc(N)c(C#N)c(-c2cccs2)c1C#N,-5.8,8.1*,-10.3,7.6,1.6,-10.7
